Read-outs that look alike come from different tables or passages of the source.
What was measured:
[1] = tested on: ZIKV; assay: Anti-ZIKV assay; format: cell-based, Zika virus; details: for EC50: Zika virus
Method in brief: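 Cells seeded at 2 × 10^5/well and pretreated 2 h with serial dilutions of test compound (DMSO stock diluted in medium). Infected with ZIKV (Asian strain KU963796) at MOI 0.1 for 2 h, then incubated to 48 hpi at 37 °C, 5% CO2 in DMEM. Cellular vRNA measured by SYBR Green qRT-PCR using the 2^-ΔΔCT method normalized to GAPDH. EC50 is the concentration reducing viral yield by 50%.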

[2] = Cytotoxicity measurement; format: cell-based; details: human, A549 cells
Method in brief: (§1)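 Cells seeded at 6 × 10^3/well and exposed to a range of test compound concentrations (DMSO stock diluted in medium) for 48 h; controls received equal-volume DMSO. 10% CCK8 reagent added for 1 h, then absorbance read at 450 nm. CC50 taken as the concentration lowering viability by 50%.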

[3] = tested on: ZIKV; details: ref Adcock et al., 2017; cited from earlier work
[4] = Cytotoxicity measurement; format: cell-based; details: African green monkey, Vero cells
Method in brief: as §1

[5] = Cytotoxicity measurement; format: cell-based; details: human, Huh7 cells
Method in brief: as §1

[6] = molecular target: ZIKV NS5 RdRp (Zika virus, UniProt A0A024B7W1); assay: In vitro RNA polymerase assay; format: biochemical; details: recombinant ZIKV NS5, serial dilutions
ZIKV NS5 RdRp, sequence (A0A024B7W1 2521-3423 limits assumed): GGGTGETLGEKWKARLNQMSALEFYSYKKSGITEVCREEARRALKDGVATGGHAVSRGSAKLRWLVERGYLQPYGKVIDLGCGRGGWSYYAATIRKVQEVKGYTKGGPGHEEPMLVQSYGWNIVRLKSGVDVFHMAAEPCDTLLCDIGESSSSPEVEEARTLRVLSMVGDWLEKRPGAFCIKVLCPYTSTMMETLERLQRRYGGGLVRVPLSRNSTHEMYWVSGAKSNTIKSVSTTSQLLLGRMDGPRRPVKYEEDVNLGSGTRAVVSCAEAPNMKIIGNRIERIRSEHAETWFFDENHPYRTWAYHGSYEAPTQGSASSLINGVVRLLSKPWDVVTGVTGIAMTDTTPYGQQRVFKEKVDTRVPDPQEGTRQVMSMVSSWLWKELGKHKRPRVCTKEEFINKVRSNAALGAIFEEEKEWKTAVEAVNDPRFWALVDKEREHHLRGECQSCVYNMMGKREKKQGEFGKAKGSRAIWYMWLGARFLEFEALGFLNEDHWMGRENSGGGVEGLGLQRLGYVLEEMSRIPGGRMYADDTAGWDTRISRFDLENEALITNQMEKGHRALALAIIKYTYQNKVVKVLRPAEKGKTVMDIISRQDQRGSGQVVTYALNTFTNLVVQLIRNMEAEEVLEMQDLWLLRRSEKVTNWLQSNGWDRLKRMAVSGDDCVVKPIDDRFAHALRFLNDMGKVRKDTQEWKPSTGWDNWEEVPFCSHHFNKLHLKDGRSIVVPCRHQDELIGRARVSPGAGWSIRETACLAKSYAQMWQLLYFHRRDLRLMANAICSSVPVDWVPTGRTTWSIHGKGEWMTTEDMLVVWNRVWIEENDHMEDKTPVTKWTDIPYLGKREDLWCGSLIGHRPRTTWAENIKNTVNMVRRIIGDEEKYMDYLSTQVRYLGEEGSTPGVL

[7] = tested on: ZIKV; assay: Time-of-addition assay; format: cell-based, Zika virus; details: 1 μM, added between -2 and 10 hpi, Vero cells, read at 48 hpi
[8] = tested on: ZIKV; assay: Lethal ZIKV challenge in AG6 mice; format: in vivo
Method in brief: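 AG6 mice aged 4–5 weeks (13–15 g, n = 6/group) were infected with 3.3 × 10^6 PFU ZIKV via footpad. Dosed intragastrically at 1, 5 or 10 mg/kg (DMSO stock in 0.5% carboxymethyl cellulose) or vehicle for 14 days. Survival and body weight tracked to 14 dpi. Retro-orbital blood at 1, 3, 7 dpi: vRNA copies by qRT-PCR against a standard curve. Brain/liver vRNA by RT-qPCR; H&E histology. One-way ANOVA with Dunnett's test.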

[9] = tested on: ZIKV; assay: ZIKV strand specific RNA by qRT-PCR; format: cell-based; details: Zika virus, Vero
[10] = tested on: ZIKV; assay: Time-of-removal assay; format: cell-based, Zika virus
Method in brief: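 ZIKV-infected Vero cells received 1 μM test compound or DMSO at 6 hpi, with vRNA sampled every 3 h up to 24 hpi. Alternatively, treatment started at 24 hpi, with sampling every 6 h for a further 12 h. vRNA by SYBR Green qRT-PCR normalized to GAPDH. E and NS5 protein by western blot of cell lysates (SDS-PAGE, PVDF, overnight primary antibody at 4 °C, ECL), with GAPDH detected.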

[11] = tested on: ZIKV; assay: Viral protein by western blotting and immunofluorescence in Vero cells; format: cell-based, Zika virus
Method in brief: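 Vero cells infected with ZIKV at MOI 0.1 and treated with test compound or DMSO. At 48 hpi: fixed in 4% paraformaldehyde (15 min), permeabilized with 0.2% Triton X-100 (5 min), blocked in 5% BSA (30 min). Stained overnight at 4 °C with pan-flavivirus envelope mAb 4G2, then fluorescent secondary for 30 min at RT. Nuclei stained with DAPI; imaged by confocal microscopy.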

[12] = tested on: ZIKV; assay: Plaque forming assay; format: cell-based, Zika virus
Method in brief: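 Supernatants from ZIKV-infected, compound-treated cultures were put on overnight Vero monolayers (2 × 10^5 cells/well) for 2 h at 37 °C. Inoculum replaced with plaque medium containing 1% methylcellulose. After 7 days, cells fixed and stained with 4% formaldehyde and 0.5% crystal violet.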

[13] = 1 μM added at 6 hpi, after 24 h of viral infection, western blot intensity

For Cc1c(-c2ccc(-c3ccccc3F)cc2)nc2ccc(F)cc2c1C(=O)O [Brequinar, reference compound], the “SI (selectivity index)” value ([1]; A549 cells) was >1086, the “SI (selectivity index)” value ([1]; Huh7 cells) was >8333 and the “SI (selectivity index)” value ([1]; Vero cells) was >2272. For the same compound, the EC50 ([1]; A549) was 46 nM, the EC50 ([1]; Huh-7) was 6 nM and the EC50 ([1]; Vero) was 22 nM. The CC50 at 48 h [2] was > 50000 nM, the EC50 [3] was 80 nM and the CC50 at 48 h [4] was > 50000 nM. The CC50 at 48 h [5] was > 50000 nM.

With O[C@H]1[C@H]2c3cc4c(cc3CN3CCC(=C[C@@H]1O)[C@H]23)OCO4 [Lycorine] the “SI (selectivity index)” value ([1]; A549 cells) was 19.5, the “SI (selectivity index)” value ([1]; Huh7 cells) was 20 and the “SI (selectivity index)” value ([1]; Vero cells) was 54. It also gave an EC50 ([1]; A549) of 220 nM, an EC50 ([1]; Huh-7) of 220 nM and an EC50 ([1]; Vero) of 390 nM. The CC50 at 48 h [2] was 4290 nM, the RdRp activity [6] was “directly inhibited RdRp activity in a dose-dependent manner” and the “vRNA and viral progeny particle load, time-of-addition” value [7] was “strongest ability to decrease the vRNA and viral progeny particle load”. For the same compound, the “Brain histopathology (H&E)” value ([8]; 1 mg/kg) was “brain tissue lesions were similar to those in the ZIKV group”, the “Liver histopathology (H&E)” value ([8]; 1 mg/kg) was “inflammatory response of the cells was obvious” and the “Reduction of vRNA of brain tissue” value ([8]; 1 mg/kg) was “not significant difference”. For the same compound, the “Reduction of vRNA of liver” value ([8]; 1 mg/kg) was “not significant difference”, the Survival rate ([8]; 1 mg/kg intragastric, 14 days) was 33% and the “Brain histopathology (H&E)” value ([8]; 5 mg/kg) was “significantly reduced the ZIKV-induced inflammatory response”. For the same compound, the “Reduction of vRNA of brain tissue” value ([8]; 5 mg/kg) was “about one order of magnitude”, the “Reduction of vRNA of liver” value ([8]; 5 mg/kg) was “about one and half order of magnitude, respectively” and the Survival rate ([8]; 5 mg/kg intragastric, 14 days) was 66%. For the same compound, the “Brain histopathology (H&E)” value ([8]; 10 mg/kg) was “significantly reduced the ZIKV-induced inflammatory response”, the “Reduction of vRNA of brain tissue” value ([8]; 10 mg/kg) was “about three orders of magnitude” and the “Survival (protection against ZIKV infection-induced death)” value ([8]; 10 mg/kg intragastric, 14 days, ZIKV group 100% mortality) was 83%. The “Liver histopathology (H&E)” value ([8]; 10 mg/kg, compared to 5 mg/kg group) was “significantly reduced liver damage”, the “vRNA levels in blood versus ZIKV group” value ([8]; 1, 3 and 7 dpi) was “one order of magnitude lower” and the Body weight changes ([8]; weight loss from 5 dpi, 0 to 14 dpi) was “recovered until 9 or 10 dpi”. For the same compound, the inhibition at 1 µM ([9]; read-out: Inhibition of negative-sense vRNA synthesis) was ~95%, the inhibition at 1 µM ([9]; read-out: Inhibition of positive-sense vRNA synthesis) was ~93% and the CC50 at 48 h [4] was 21000 nM. The vRNA synthesis ([10]; 1 μM added at 6 hpi, Vero cells, monitored up to 24 hpi) was “fully abrogated vRNA synthesis”, the NS5 protein reduction [10, 13] was 89% and the “Virus E protein reduction” value [10, 13] was 52%. For the same compound, the “Viral E and NS5 protein reduction” value ([10]; 1 μM added at 24 hpi) was “no significant difference”, the vRNA ([10]; 1 μM added at 24 hpi, monitored for additional 12 h) was “no effect on vRNA” and the “ZIKV protein (western blotting)” value ([11]; 0.01 to 10 μM) was “dose-dependent reduction in the ZIKV protein”. For the same compound, the “ZIKV envelope biosynthesis (immunofluorescence)” value ([11]; 48 hpi) was “significantly reduced”, the “Inhibition of plaque formation” value ([12]; 0.5 μM) was “partially” and the “Inhibition of plaque formation” value ([12]; 5 μM) was “completely”. It also gave a CC50 at 48 h [5] of 4400 nM.

Reference: article PMC7194111 (Virology, 2020)
